A short description of data set [1]: Lipophilicity, log D at pH 7.4 by HPLC method. Particulars: buffer.
Data set [2] addresses T1, Nitric oxide synthase, inducible (Mus musculus) (UniProt P29477).
T1 sequence (whole entry): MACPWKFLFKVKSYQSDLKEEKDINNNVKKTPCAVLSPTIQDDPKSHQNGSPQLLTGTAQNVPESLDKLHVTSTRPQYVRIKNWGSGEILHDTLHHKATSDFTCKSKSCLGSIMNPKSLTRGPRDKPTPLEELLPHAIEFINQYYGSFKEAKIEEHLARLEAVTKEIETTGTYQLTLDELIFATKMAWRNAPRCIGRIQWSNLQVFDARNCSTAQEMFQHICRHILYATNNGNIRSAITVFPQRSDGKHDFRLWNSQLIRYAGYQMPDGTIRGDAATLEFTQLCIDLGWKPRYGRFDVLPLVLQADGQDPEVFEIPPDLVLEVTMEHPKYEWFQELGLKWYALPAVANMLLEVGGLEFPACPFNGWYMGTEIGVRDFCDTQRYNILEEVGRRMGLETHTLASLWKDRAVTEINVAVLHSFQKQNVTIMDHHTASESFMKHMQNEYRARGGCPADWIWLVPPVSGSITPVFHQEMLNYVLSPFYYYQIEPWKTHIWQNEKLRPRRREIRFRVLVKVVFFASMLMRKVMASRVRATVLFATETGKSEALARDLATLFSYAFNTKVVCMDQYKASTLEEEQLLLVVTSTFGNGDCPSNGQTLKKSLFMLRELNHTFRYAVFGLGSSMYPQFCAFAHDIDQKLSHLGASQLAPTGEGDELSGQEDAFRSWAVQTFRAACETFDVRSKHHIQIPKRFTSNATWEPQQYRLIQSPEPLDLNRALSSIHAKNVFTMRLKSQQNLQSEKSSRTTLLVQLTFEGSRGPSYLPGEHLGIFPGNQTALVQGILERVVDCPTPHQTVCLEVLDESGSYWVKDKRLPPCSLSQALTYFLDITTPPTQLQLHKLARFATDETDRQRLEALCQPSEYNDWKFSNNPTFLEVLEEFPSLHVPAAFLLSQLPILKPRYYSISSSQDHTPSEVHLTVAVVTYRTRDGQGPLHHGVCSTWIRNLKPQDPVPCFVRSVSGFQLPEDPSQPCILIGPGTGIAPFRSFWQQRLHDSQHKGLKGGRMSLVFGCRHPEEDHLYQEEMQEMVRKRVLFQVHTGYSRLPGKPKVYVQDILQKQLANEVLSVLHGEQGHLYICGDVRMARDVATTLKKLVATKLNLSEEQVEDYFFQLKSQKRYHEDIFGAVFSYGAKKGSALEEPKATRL
Description: Inhibition of mouse recombinant iNOS expressed in Escherichia coli assessed as conversion of [gamma-14C]L-arginine to [14C]L-citrulline at 100 uM by radioactive assay relative to control. The arrangement: scale not given: the % may be the effect or the level left. In outline:
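Purified enzymes: rat nNOS from S. cerevisiae, murine iNOS and bovine eNOS from E. coli. Reaction 5 min at 37 °C in 50 mM Hepes pH 7.4 with DTT, 1 mM NADPH, H4B, FAD, FMN, [14C]L-arginine (2.5 µM L-arginine) and 100 µM compound in 1% DMSO. nNOS/eNOS also got 1 mM CaCl2 and CaM, which iNOS lacked. [14C]citrulline isolated on Dowex and counted by scintillation; % of DMSO control, n=3.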

Another data set has as its system RAW264.7. In words: Cytotoxicity against mouse RAW264.7 cells at 100 uM. To be noted: raw264.7, 100 µM. It counts as cell-based.
Data set [3] addresses T1, Nitric oxide synthase, inducible (Mus musculus). In words: Inhibition of iNOS in LPS and IFN-gamma-stimulated mouse RAW264.7 cells assessed as inhibition of nitrite accumulation at 100 uM after 15 hrs by Griess assay. It is filed as cell-based. In outline:
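RAW 264.7 macrophages seeded at 100,000 cells/well in RPMI 1640 with 5% FCS and grown 24 h. Stimulated with 40 U/ml γ-IFN and 50 ng/ml LPS, with compound at 100 µM in 1% DMSO, for 15 h at 37 °C. Supernatant nitrite measured with Griess reagent at 550 nm against an NaNO2 calibration; 6–8 determinations.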

Data set [4] has the same target. Description: Inhibition of mouse recombinant iNOS expressed in Escherichia coli assessed as NADPH consumption at 100 uM after 2 mins by spectrophotometry. Put shortly: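 Murine iNOS from E. coli (15–50 nM final) in 50 mM Hepes pH 7.4 with 5 mM DTT, 100 µM CaCl2, 200 µM NADPH, 10 µM H4B, 100 µM L-arginine and 100 µM compound. Cofactors and compound preincubated 2 min at 37 °C, enzyme added, and A340 followed for 3 min (ε 6.2 mM-1 cm-1). Given as % of 1% DMSO control NADPH oxidase rate.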

The target is the same in data set [5]. In words: Binding affinity to oxygenase domain of mouse iNOS at 100 uM assessed as formation of enzyme-Fe3-ImH complex by UV-visible spectra analysis.
The target in a further data set is Nitric oxide synthase 1 (Rattus norvegicus, UniProt P29476). In words: Inhibition of rat recombinant nNOS expressed in Saccharomyces cerevisiae assessed as conversion of [gamma-14C]L-arginine to [14C]L-citrulline by radioactive assay. Put shortly: (§1)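 CaCl2/CaM present for nNOS (S. cerevisiae) and eNOS (E. coli) but omitted for iNOS (E. coli). Citrulline separated by Dowex cation exchange, then scintillation counting.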
Chain of Nitric oxide synthase 1 (P29476 whole entry): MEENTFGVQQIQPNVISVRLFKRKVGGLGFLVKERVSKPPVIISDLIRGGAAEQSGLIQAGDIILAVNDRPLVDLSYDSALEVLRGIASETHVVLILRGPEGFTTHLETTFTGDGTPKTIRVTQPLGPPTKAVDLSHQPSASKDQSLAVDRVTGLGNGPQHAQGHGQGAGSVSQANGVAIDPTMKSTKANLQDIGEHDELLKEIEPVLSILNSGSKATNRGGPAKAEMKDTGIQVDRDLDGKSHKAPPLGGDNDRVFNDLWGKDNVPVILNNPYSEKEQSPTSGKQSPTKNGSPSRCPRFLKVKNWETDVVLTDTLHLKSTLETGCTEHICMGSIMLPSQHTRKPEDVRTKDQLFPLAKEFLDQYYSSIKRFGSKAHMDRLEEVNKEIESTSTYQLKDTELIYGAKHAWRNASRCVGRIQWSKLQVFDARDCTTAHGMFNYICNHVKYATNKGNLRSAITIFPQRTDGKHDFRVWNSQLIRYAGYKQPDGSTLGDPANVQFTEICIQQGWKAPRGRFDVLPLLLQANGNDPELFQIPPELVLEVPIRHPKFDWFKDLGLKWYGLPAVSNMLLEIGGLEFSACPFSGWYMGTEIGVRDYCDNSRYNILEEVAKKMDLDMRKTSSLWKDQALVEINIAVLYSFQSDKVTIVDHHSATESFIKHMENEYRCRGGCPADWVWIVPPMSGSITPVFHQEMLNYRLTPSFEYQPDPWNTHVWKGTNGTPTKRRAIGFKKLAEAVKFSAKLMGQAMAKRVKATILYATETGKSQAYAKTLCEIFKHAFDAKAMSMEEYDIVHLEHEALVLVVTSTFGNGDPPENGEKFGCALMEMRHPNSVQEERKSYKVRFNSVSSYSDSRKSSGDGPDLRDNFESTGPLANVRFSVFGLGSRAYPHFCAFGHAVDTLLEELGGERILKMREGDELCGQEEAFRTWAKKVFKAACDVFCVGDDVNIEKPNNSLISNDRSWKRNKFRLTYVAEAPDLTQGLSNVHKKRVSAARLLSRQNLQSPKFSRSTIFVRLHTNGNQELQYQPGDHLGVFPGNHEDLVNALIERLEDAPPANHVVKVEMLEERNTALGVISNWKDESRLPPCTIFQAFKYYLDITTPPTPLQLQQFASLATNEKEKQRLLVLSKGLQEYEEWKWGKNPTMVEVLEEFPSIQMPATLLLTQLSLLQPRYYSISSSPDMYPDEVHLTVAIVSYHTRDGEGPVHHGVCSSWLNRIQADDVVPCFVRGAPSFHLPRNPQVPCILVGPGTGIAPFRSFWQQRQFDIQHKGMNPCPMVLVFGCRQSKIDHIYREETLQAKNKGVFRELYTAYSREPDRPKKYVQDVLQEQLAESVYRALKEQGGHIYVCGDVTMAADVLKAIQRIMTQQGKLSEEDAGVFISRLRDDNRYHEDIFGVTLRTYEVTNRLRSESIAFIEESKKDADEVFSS

The target of data set [6] is T2, Nitric oxide synthase, inducible (Mus musculus, UniProt P29477).
T2 sequence (P29477 whole entry): T1 sequence (whole entry)
Description: Inhibition of mouse recombinant iNOS expressed in Escherichia coli assessed as conversion of [gamma-14C]L-arginine to [14C]L-citrulline by radioactive assay. In outline:
as §1

Activity calls are given as the source filed them. The rule behind the calls is not given here.

Usually logD stands for lipophilicity at a set pH, counting ionised and neutral species. What is called inhibition is the change of the read-out against control, counted positive when it falls. In the case of `CC1=CC=CC2=NCC(C(=O)c3ccc(C)cc3)CN12.[O-][Cl+3]([O-])([O-])O` (centres undefined), the logD in data set [1] was determined as 1.6. Also, the Activity was 66% in data set [2] and “Non-toxic” in the data set with RAW264.7. Also, the inhibition in data set [3] is 72%. The Remaining NADPH oxidation rate (% of DMSO control) in data set [4] came to 94%.

The IC50 is the concentration at which inhibition is half-maximal. As for `COc1ccc(-c2ccc(C(=O)C3CN=C4C=C(C)C=CN4C3)cc2)cc1.Cl` (centres undefined), the result in data set [5] was Active. In addition, the Activity in data set [2] was 13%; with RAW264.7, “Non-toxic”. Besides, the results for the half-inhibitory concentration (IC50) (on Nitric oxide synthase 1; in data set [6]) were 87 µM and 18 µM, respectively. The inhibition in data set [3] is 96%. Besides, in data set [4], the Remaining NADPH oxidation rate (% of DMSO control) was 40%.

In data set [1], `CC1=CC2=NCC(C(=O)c3ccc4ccccc4c3)CN2C=C1` (centres undefined) gave a logD of 1.7.

As to `COc1ccc(C(=O)C2CN=C3C=CC=C(C)N3C2)cc1OC.[O-][Cl+3]([O-])([O-])O` (centres undefined), the logD in data set [1] came out at 1.5. Moreover, the values for the Activity (in data set [2]; in the data set with RAW264.7) were 91% and “Non-toxic”, respectively. Moreover, in data set [3], the inhibition turned out to be 70%. The Remaining NADPH oxidation rate (% of DMSO control) in data set [4] worked out at 92%.

In the case of `CC1=CC2=NCC(C(=O)c3ccc4cc(C)ccc4c3)CN2C=C1.[O-][Cl+3]([O-])([O-])O` (centres undefined), the outcome in data set [5] was Active. The figures for the Activity (in data set [2]; in the data set with RAW264.7) were 13% and “Non-toxic”, respectively. Besides, in data set [6], the half-maximal inhibitory concentration (IC50) was 29 µM. The inhibition in data set [3] turned out to be 86%. In addition, the Remaining NADPH oxidation rate (% of DMSO control) in data set [4] is 70%.

Consider `CC1=CC2=NCC(C(=O)c3ccc(-c4ccc(Br)cc4)cc3)CN2C=C1.[O-][Cl+3]([O-])([O-])O` (centres undefined), for which, in data set [5], the result was Active. In addition, in data set [1], the pH-dependent lipophilicity (logD) is 2.7. Further, the Activity in data set [2] was 19%; in the data set with RAW264.7, “Non-toxic”. Further, in data set [6], the IC50 worked out at 28 µM. Besides, the inhibition in data set [3] is 98%. Also, the Remaining NADPH oxidation rate (% of DMSO control) in data set [4] worked out at 64%.

Take `COc1ccc(C(=O)C2CN=C3C=C(C)C=CN3C2)cc1F.[O-][Cl+3]([O-])([O-])O` (centres undefined): the result in data set [5] was Active. The Activity is 45% in data set [2] and “Non-toxic” in the data set with RAW264.7. Moreover, the inhibition in data set [3] amounted to 64%. For the same compound, in data set [4], the Remaining NADPH oxidation rate (% of DMSO control) was found to be 73%.

For `CC1=CC2=NCC(C(=O)c3ccc(OCc4ccc(Br)cc4)cc3)CN2C=C1.Cl` (centres undefined), the Activity in data set [2] was 62%; with RAW264.7 it was “Non-toxic”. Moreover, in data set [3], the inhibition came to 96%. For the same compound, in data set [4], the Remaining NADPH oxidation rate (% of DMSO control) amounted to 100%.

In the case of `CC1=CC2=NCC(C(=O)c3ccc(OCc4ccc(C#N)cc4)cc3)CN2C=C1.[O-][Cl+3]([O-])([O-])O` (centres undefined), the figures for the Activity (in data set [2]; in the data set on RAW264.7) were 30% and “Non-toxic”, respectively. The inhibition in data set [3] was 93%. Moreover, the Remaining NADPH oxidation rate (% of DMSO control) in data set [4] came out at 77%.

Consider `CC1=CC2=NCC(C(=O)c3ccc4cc(C)ccc4c3)CN2C(C)=C1.[O-][Cl+3]([O-])([O-])O` (centres undefined), for which, in data set [5], the outcome was Active. Also, the log distribution coefficient (logD) in data set [1] was 2.2. For the same compound, the Activity is 28% in data set [2] and “Non-toxic” with RAW264.7. For the same compound, the IC50 at Nitric oxide synthase 1 was found to be 60 µM; in data set [6] it was 35 µM. Moreover, the inhibition in data set [3] turned out to be 89%. In data set [4], the Remaining NADPH oxidation rate (% of DMSO control) was determined as 72%.

Turning to `CC1=CC2=NCC(C(=O)c3ccc(-c4ccc(C#N)cc4)cc3)CN2C=C1.Cl` (centres undefined), the result in data set [5] was Active. Further, the Activity was 18% in data set [2] and “Non-toxic” in the data set on RAW264.7. The IC50 came to 128 µM on Nitric oxide synthase 1 and 50 µM in data set [6]. Moreover, in data set [3], the inhibition worked out at 82%. In addition, the Remaining NADPH oxidation rate (% of DMSO control) in data set [4] amounted to 40%.

On to `O=C(c1ccc(Cl)c(Cl)c1)C1CN=C2C=CC=CN2C1.[O-][Cl+3]([O-])([O-])O` (centres undefined), for which, in data set [5], the result was Active. Besides, the logD in data set [1] stood at 1.8. Besides, the Activity was 85% in data set [2] and “Non-toxic” with RAW264.7. Moreover, in data set [3], the inhibition is 59%. In addition, in data set [4], the Remaining NADPH oxidation rate (% of DMSO control) was 100%.

As to `N=C(NCCC[C@H](N)C(=O)O)N[N+](=O)[O-]`, the result in data set [5] was Active. The Activity in data set [2] was 15%.

`CC1=CC=CC2=NCC(C(=O)c3ccc(F)cc3)CN12.[O-][Cl+3]([O-])([O-])O` (centres undefined): the outcome in data set [5] was Active. Besides, the Activity in data set [2] was 66%; in the data set on RAW264.7, “Non-toxic”. Further, in data set [3], the inhibition amounted to 44%. Besides, in data set [4], the Remaining NADPH oxidation rate (% of DMSO control) is 87%.

On to `CC1=CC2=NCC(C(=O)c3ccc(OCc4ccc(Cl)cc4)cc3)CN2C=C1.[O-][Cl+3]([O-])([O-])O` (centres undefined), for which the Activity in data set [2] is 25%; with RAW264.7 it was “Non-toxic”. Besides, the inhibition in data set [3] stood at 92%. The Remaining NADPH oxidation rate (% of DMSO control) in data set [4] came out at 64%.

For `CC1=CC2=NCC(C(=O)c3ccc(-c4ccc(Br)cc4)cc3)CN2C(C)=C1` (centres undefined), in data set [2], the Activity was found to be 35%. In data set [6], the half-inhibitory concentration (IC50) came to 120 µM. Also, the Remaining NADPH oxidation rate (% of DMSO control) in data set [4] stood at 72%.

The record behind these values is ChEMBL document CHEMBL1152488, “Synthesis and evaluation of pyrido[1,2-a]pyrimidines as inhibitors of nitric oxide synthases” (Eur J Med Chem, 2009).
